The text below walks through data of ChEMBL document CHEMBL2380219, “Physalin A induces apoptotic cell death and protective autophagy in HT1080 human fibrosarcoma cells” (J Nat Prod, 2013).

For one data set, the system named is HT-1080. Description: Cytotoxicity against human HT1080 cells assessed as growth inhibition after 24 hrs by MTT assay. The class given is functional, cell-based. Conditions: HT-1080, 24 h. In general terms: Tetrazolium dyes change colour on reduction, which living cells bring about.
The test system of a further data set is PBMC. Description: Cytotoxicity against human PBMC at 40 to 80 uM after 24 to 48 hrs by MTT assay. It counts as cell-based. In outline:
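hPBMC from fresh blood of three healthy male volunteers, isolated on Ficoll-Hypaque (1.077 g/mL) at 900g for 30 min and washed, then seeded in complete RPMI-1640. Exposed to 10–80 μM for 24 and 48 h, with DMSO below 0.05%. MTT was read at 492 nm after formazan in DMSO. Inhibition % = (control−sample)/(control−blank)×100; mean ± SD, three independent experiments.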

On to `O=c1[nH]cc(F)c(=O)[nH]1` [FLUOROURACIL], for which the concentration for half-maximal inhibition (IC50) (as a rule, the concentration that gives 50% inhibition) in the data set with HT-1080 came out at 70.8 µM. Further, the Activity entry in the data set on PBMC is reported as “Non-toxic”.
Regarding `CC(=O)O[C@H]1C(=O)[C@@]2(C)[C@H]([C@H](OC(=O)c3ccccc3)[C@]3(O)C[C@H](OC(=O)[C@H](O)[C@@H](NC(=O)c4ccccc4)c4ccccc4)C(C)=C1C3(C)C)[C@]1(OC(C)=O)CO[C@@H]1C[C@@H]2O` [PACLITAXEL], in the data set with HT-1080, the IC50 was determined as 6 µM. Further, the Activity entry with PBMC was “Non-toxic”.
